E-selectin induc: E-selectin induction on HUVECs | actives 0.37% (n = 260,000) | HUVEC E-selectin immunofluorescence imaging; normalized: neutral wells 0, TNF-alpha wells 100 | P16581 | activation, % at 7.58 µM;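 active means mean E-selectin-positive cell signal at least 10% of the positive control, reached in at least 60% of replicates, without over 20% cell loss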
Target sequence (P16581 whole entry, looked up): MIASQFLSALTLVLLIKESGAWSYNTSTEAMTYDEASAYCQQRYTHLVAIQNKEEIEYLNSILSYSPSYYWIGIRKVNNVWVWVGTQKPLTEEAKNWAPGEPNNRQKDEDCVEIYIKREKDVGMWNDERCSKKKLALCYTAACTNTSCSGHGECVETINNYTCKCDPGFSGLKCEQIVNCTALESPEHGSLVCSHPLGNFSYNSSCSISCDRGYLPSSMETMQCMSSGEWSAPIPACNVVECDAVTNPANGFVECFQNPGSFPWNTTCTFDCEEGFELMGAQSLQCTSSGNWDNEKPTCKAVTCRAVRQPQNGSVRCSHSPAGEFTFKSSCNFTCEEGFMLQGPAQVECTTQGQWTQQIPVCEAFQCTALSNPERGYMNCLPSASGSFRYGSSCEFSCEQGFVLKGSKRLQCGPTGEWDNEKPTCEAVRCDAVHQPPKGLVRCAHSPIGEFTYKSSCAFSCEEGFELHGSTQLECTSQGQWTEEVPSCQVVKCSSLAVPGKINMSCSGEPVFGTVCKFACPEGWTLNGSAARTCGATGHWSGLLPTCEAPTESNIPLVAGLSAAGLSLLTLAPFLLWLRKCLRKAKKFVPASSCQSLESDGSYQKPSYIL
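System: HUVEC, human umbilical vein endothelial cells; quantity: 3,000 cells/well; buffer or medium: EGM-2 medium, gelatin-coated wells; dosing: single-point compound dose; detection: immunofluorescence imaging; evaluation: % PE-positive cells; benchmarks: TNF-alpha, DMSO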
rRNA inh HTS: inhibits bacterial ribosomal RNA function over humanized ribosomes; E. coli WT GFP vs humanized-ribosome RFP mutants, fluorescence, 24 h; stronger effect = lower value; DMSO median 0, no signal -100; GFP signal change (wild-type ribosome), % (concentration not given with the values); actives 1.6% (n = 350,000); AID 720706;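 active means significant combined selectivity score with lowered wild-type GFP, culture density cut under 30%, mutant RFP and density less affected; inactive means any of these conditions unmet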
LGR2 inh: Drosophila LGR2 receptor signaling inhibition. HEK293 LGR2, CRE-luciferase, bursicon-stimulated, 4 h. inhibition, % at 9.99 µM. actives 0.35% (n = 380,000);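 active means drop in luminescence signal, shown as inhibition above about 50% in the replicate tests, limit read from the data, passing the limit was not always enough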;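 further: agonist challenge used bursicon conditioned medium at about half maximal strength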
EWS-Fli block: inhibitors of EWS/Fli oncoprotein transcriptional activity; inhibition, % at 12.6 µM; A673 NR0B1-luciferase reporter, viability-normalised; actives 0.67% (n = 350,000);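 active means mean inhibition of at least 50% after viability correction, with every replicate also passing that limit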;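 further: firefly luciferase signal divided by Alamar Blue viability fluorescence both relative to DMSO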
DNA binder FP: small molecule DNA binding by fluorescence polarization | shares compounds with EWS-Fli block | salmon sperm DNA acridine orange fluorescence polarization | AC35, µM (series often up to 68 µM), for inactives: at the top dose activity change, negative = DNA binding | actives 2% (n = 640);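 active means fitted curve reaches a 35% signal fall AC35 below twice the sample's top valid tested dose, actives reach about 48 µM in these data; inactive means the rest, including activity in the rising direction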;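 further: lower polarization ratio signals compound binding to DNA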
Starred values were filed as active, the others as inactive; . = no result shown. An excerpt weighted towards active compounds, which were near 2.4% of everything screened.

SMILES	E-selectin induc	rRNA inh HTS	LGR2 inh	EWS-Fli block	DNA binder FP
COC(=O)C[C@@H]1CC[C@@H]2[C@H](COc3ccc(NC(=O)Nc4cccc(Cl)c4)cc3C(=O)N2C)O1	0	-3	19	59*	-4%
O=C(CN1C(=O)C(=O)c2ccccc21)c1ccc(Cl)cc1	0	0	-6	60*	-8%
COc1cc(-c2noc(C)c2C#Cc2nccn2C)cc(OC)c1OC	0	-24	-6	52*	-9%
O=C(Nc1ccc2c(c1)[C@@H]1C[C@@H](CC(=O)N3CCOCC3)O[C@@H](CO)[C@@H]1O2)C1CCOCC1	0	3	-9	5	.
Cc1ccc(NC(=O)CCN2CCCCC2)cc1	.	8	10	66*	-2%
COc1ccc(OC)c(C2/C(=C(/O)c3cnn(-c4ccccc4)c3C)C(=O)C(=O)N2CCN(C)C)c1 (stereo not given)	.	5	-7	1	.
C[C@@H]1CN([C@@H](C)CO)C(=O)Cc2cc(NC(=O)Nc3ccc(F)cc3)ccc2O[C@H]1CN(C)S(=O)(=O)c1cn(C)cn1	-16	-1	-12	-13	.
COCC(=O)N1CCC2(CC1)CN(C(=O)CN1CCOCC1)[C@@H](CO)c1c2c2ccc(OC)cc2n1C	0	1	29	4	.
Cc1ccc(S(=O)(=O)Nc2ccc3c(c2)C(=O)N([C@H](C)CO)C[C@@H](C)[C@@H](CN(C)Cc2ccc(C(=O)Nc4ccccc4N)cc2)O3)cc1	6	-3	7	51*	-10%
CN=c1scc(-c2ccccc2F)n1/N=C/c1ccc(O)c(O)c1O	2	-10	70*	56*	-3%
Cc1cc(C(=O)CN2C(=O)c3ccccc3S2(=O)=O)c(C)n1C(C)C	3	-8	76*	73*	-6%
O=C(C[C@H]1CC[C@@H]2[C@H](COC[C@H](O)CN2Cc2cc(F)ccc2F)O1)NCc1ccc(F)cc1	0	-5	-6	-48	.
NC(=O)c1c(NC(=O)c2ccccc2C(=O)O)sc2c1CCCC2	-1	4	4	0	.
COC(=O)C[C@@H]1CC[C@@H]2[C@H](COc3ccc(NC(=O)c4cc(F)cc(F)c4)cc3C(=O)N2C)O1	0	-2	-17	61*	-5%
Cc1ccc(S(=O)(=O)Nc2cccc3c2O[C@@H](CN(C)Cc2ccc(C(F)(F)F)cc2)[C@H](C)CN([C@@H](C)CO)C3=O)cc1	0	-1	-9	1	.
COc1ccccc1-c1cc2nc(-c3ccccc3)cc(N3CCN(C(=O)c4ccoc4)CC3)n2n1	0	-2	36	22	.
COCC(=O)N1CC2(C1)[C@H](c1ccccc1)[C@@H](CO)N2C(=O)c1ccccc1	0	1	-11	-5	.
C[C@H]1CN([C@@H](C)CO)C(=O)c2cc(C#CC3CC3)cnc2O[C@@H]1CN(C)C(=O)c1ccncc1	2	7	-9	-6	.
CCOc1ccc2nc(NC3=NC(c4ccc(OC)cc4)CC(=O)N3)nc(C)c2c1 (stereo not given)	.	-2	20	57*	-1%
COc1ccc(S(=O)(=O)Nc2ccc3c(c2)C(=O)N([C@@H](C)CO)C[C@@H](C)[C@H](CN(C)C(=O)Nc2ccc(F)cc2)O3)cc1	0	6	-8	2	.
Cc1ccc(C(C)C)c(OCc2ccc(C(=O)N/N=C/c3ccc(O)cc3O)cc2)c1	.	.	.	63*	13%
CC1=CC(C)(C)N(C(=O)CSc2nnc(N)s2)c2cc(C)c(C)cc21	.	.	-19	.	.
COc1cccc(C2=Nn3c(nnc3-c3ccccc3O)SC2)c1	0	.	.	.	.
CN(C[C@H]1N[C@@H](CO)[C@@H]1c1ccc(C2=CCCC2)cc1)C(=O)c1cccc(F)c1	1	-7	7	77*	-18%
O=C1c2ccccc2C(=O)c2cc(N3CCCCC3)ccc21	1	1	97*	83*	-10%
SMILES	E-selectin induc	rRNA inh HTS	LGR2 inh	EWS-Fli block	DNA binder FP
Cc1ccc(N=C2NC(=O)/C(=C\c3cccs3)S2)cc1C	.	1	-31	58*	2%
O=c1[nH]c(=O)n(C2C[C@H](O)[C@@H](CO)O2)cc1C(F)(F)F (stereo not given in full)	1	.	-3	62*	-9%
COc1ccc(Cl)cc1S(=O)(=O)Nc1ccc2c(c1)n(C)c(=O)n2C	.	-14	-8	54*	-16%
CC(=O)c1ccc(NC(=O)c2noc3c2CCC3)cc1	0	-1	64*	60*	-6%
COC(=O)C[C@@H]1CC[C@@H]2[C@H](COc3ccc(NC(=O)c4cccc(Cl)c4)cc3C(=O)N2C)O1	0	-3	26	69*	-7%
Nc1sc(-c2ccccc2)cc1-c1n[nH]c(=S)n1C1CCCCC1	1	-3	.	59*	-13%

Source: PubChem BioAssay
